The list is not random: actives were taken first. Their share in the collection is about 2.5%.
SENP8 block-1 = SENP8 (human) protease inhibition. 0.64% of 360,000 active. recombinant SENP8, Nedd8 substrate fluorescence. inhibition, % at 20 µM. AID 602440; in the data active = inhibition mostly above about 40%, no sharp cut-off; inactive = mostly below about 27%
SENP6 block = inhibitors of human SENP6 protease; Recombinant SENP6 catalytic domain, aminoluciferin luminescence; inhibition, % at 10 µM; 1.8% of 330,000 active; AID 2599;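 active = inhibition above about 50% at the single tested dose, limit read from the data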
Target sequence (Q9GZR1 628-1112 limits assumed): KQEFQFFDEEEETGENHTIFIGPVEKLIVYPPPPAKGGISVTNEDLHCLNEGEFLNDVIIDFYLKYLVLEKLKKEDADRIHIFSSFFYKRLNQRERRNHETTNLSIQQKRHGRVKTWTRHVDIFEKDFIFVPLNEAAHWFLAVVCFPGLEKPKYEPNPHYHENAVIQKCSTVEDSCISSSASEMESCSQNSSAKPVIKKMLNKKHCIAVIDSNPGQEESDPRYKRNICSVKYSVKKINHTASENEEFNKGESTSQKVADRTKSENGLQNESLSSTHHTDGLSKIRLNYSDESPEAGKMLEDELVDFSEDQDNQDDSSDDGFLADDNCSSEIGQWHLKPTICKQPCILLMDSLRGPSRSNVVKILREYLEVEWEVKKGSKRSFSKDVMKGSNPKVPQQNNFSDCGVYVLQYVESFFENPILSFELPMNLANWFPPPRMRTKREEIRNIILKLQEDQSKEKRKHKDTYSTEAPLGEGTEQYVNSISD
SENP7 block = inhibitors of human SENP7 protease; Q9BQF6; recombinant SENP7, Z-RLRGG-aminoluciferin luminescence, 40 min; inhibition, % at 5 µM; 1.5% of 330,000 active; AID 434973;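 active = inhibition above about 50% at the single test dose, limit read from the data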
SENP1 FRET inh = inhibitors of human SENP1 SUMO protease catalytic domain. recombinant SENP1 catalytic domain, CyPet-SUMO1-YPet FRET cleavage. 0.21% of 360,000 active. inhibition, % at 10 µM. Q9P0U3;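 active = inhibition at least 30% at 10 µM, raw YFP signal under a set limit, fluorescence ratio 0.5 to 1.5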
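Controls: no-enzyme wells low, DMSO-plus-enzyme wells high control. Test system: human recombinant His6-tagged SENP1 catalytic domain enzyme. Reagent: SFCypet-SUMO1-SFYpet FRET protein substrate, 25 nM final. Doses: one dose per compound, 10 µM, 0.5% DMSO. Detection: FRET, CFP and YFP emission. Timing: 50 min reaction at room temperature.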
SENP8 block-2 = SENP8 protease inhibition | Q96LD8 | purified SENP8, Z-RLRGG-aminoluciferin cleavage, luminescence | inhibition, % at 10 µM | 1.2% of 330,000 active; in the data active = inhibition above about 50%
SENP8 confirm = confirmation of human SENP8 protease inhibitors; 40% of 6,200 active; inhibition, % at 12.5 µM; AID 488912; Recombinant SENP8, Z-RLRGG-aminoluciferin luminescence, 60 min; shares compounds with SENP7 block;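 active = mean inhibition across replicates above about 50%, limit read from the data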
SENP6 confirm = human SENP6 inhibition, confirmed. shares compounds with SENP7 block. 58% of 6,200 active. inhibition, % at 12.5 µM. recombinant SENP6, Z-RLRGG-aminoluciferin luminescence
SENP7 confirm = human SENP7 inhibition, confirmed; shares compounds with SENP7 block; recombinant SENP7, Z-RLRGG-aminoluciferin luminescence, 40 min; inhibition, % at 12.5 µM; 69% of 6,200 active
Casp3 select = caspase-3 inhibition (SENP selectivity assay); shares compounds with SENP7 block; purified caspase-3, Z-DEVD-aminoluciferin luminescence, 60 min; inhibition, % at 12.5 µM; 60% of 6,200 active;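 active = mean inhibition above about 50%, limit read from the data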
Luc interf = luminescence interference (SENP counter-screen); shares compounds with SENP7 block; Pre-incubated SENP8/Z-RLRGG-aminoluciferin, luciferase luminescence interference; inhibition, % at 12.5 µM; 39% of 6,200 active; AID 488919;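 active = mean inhibition above about 50% when retested at one dose, limit read from the data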
Large screens that a line does not name were inactive (follow-up assays come after a bar, where shown).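 The calls were made as follows, unless noted: active = mean inhibition above about 50% in the one-dose retest (limit read from the data); inactive = the rest.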

COC1=C(Nc2ccccc2)C(=O)c2ccccc2C1=O	none
CC1Cc2ccccc2N1C(=O)/C=C/c1cccc(F)c1 (centres undefined)	SENP7 block 55, SENP8 block-2 51 | SENP8 confirm inactive | SENP6 confirm 74 | SENP7 confirm 90 | Casp3 select 61 | Luc interf 55
O=C(NCCc1ccc2c(c1)OCO2)Oc1ccccc1	none (no result: SENP6 block, SENP7 block, SENP8 block-2)
CC(C)NC(=O)c1ccc2c3n(nc2c1)-c1ccc(Cl)cc1CO3	SENP8 block-2 54 | SENP8 confirm inactive | SENP6 confirm inactive | SENP7 confirm 62 | Casp3 select inactive | Luc interf inactive
CCOc1ccc(-c2cnc3ccccc3n2)cc1	SENP6 block 95.7, SENP7 block 98.4, SENP8 block-2 92.8 | SENP8 confirm inactive | SENP6 confirm 60.6 | SENP7 confirm 79.2 | Casp3 select 88.5 | Luc interf 58.2
COc1ccc(N2C(=O)CC(NNC(=O)c3cccnc3)C2=O)cc1 (centres undefined)	none
Cc1cc(N/C=C/C(=O)c2ccc(Br)cc2)no1	none
Cc1cccc(C(=O)Oc2ccc(/C=N/O)cc2)c1	SENP6 block 76, SENP8 block-2 69 | SENP8 confirm 77 | SENP6 confirm 73 | SENP7 confirm 89 | Casp3 select 74 | Luc interf 73
CC(=O)Nc1nc2c(F)cccc2s1	none
O=C(Nc1ccc(C(=O)N2CCOCC2)cc1)Nc1cccc(Cl)c1	SENP6 block 68.6, SENP7 block 56.7 | SENP8 confirm 60.5 | SENP6 confirm 58.0 | SENP7 confirm 84.8 | Casp3 select 61.1 | Luc interf 62.6
CCOc1ccc(NC(=O)c2c(N)n(C)c(=O)[nH]c2=O)cc1	SENP6 block 58.5 | SENP8 confirm inactive | SENP6 confirm inactive | SENP7 confirm inactive | Casp3 select inactive | Luc interf inactive
O=C(CCC1CCCCC1)NCc1cccnc1	none
CCc1ccc(NC(=O)Cn2cnc3c(=O)n(C)c(=O)n(C)c32)cc1	none
O=c1c2c(nc3c(-c4ccc(Cl)cc4)c[nH]n13)CCCC2	none
CCNC(=S)NNC(=O)c1cc(-c2ccc(OC)cc2)nc2ccccc12	SENP6 block 93, SENP7 block 95, SENP8 block-2 91 | SENP8 confirm 96 | SENP6 confirm 96 | SENP7 confirm 100 | Casp3 select 97 | Luc interf 90
COc1ccc(NCC(=O)n2c(C)c(C)c3ccccc32)cc1OC	none
O=C(Nc1cccc(F)c1)Nc1ccc2c(c1)CCC2	SENP6 block 63, SENP7 block 72 | SENP8 confirm inactive | SENP6 confirm inactive | SENP7 confirm 78 | Casp3 select inactive | Luc interf inactive
CCN(CC)CCCNC(=O)c1ccc2c3n(nc2c1)-c1ccc(Cl)cc1CO3	none
CC(=O)c1cn(N2CCCCC2)c(=O)[nH]c1=O	none
Brc1ccc2nc(-c3c[nH]c4ccccc34)cn2c1	SENP6 block 81, SENP8 block-2 79 | SENP8 confirm inactive | SENP6 confirm 90 | SENP7 confirm 97 | Casp3 select 68 | Luc interf 90
CCc1ccc(C2=NN(S(C)(=O)=O)C(c3cccs3)C2)cc1 (centres undefined)	SENP6 block 95.6, SENP7 block 92.2, SENP8 block-2 83.3 | SENP8 confirm 89.8 | SENP6 confirm 90.2 | SENP7 confirm 98.9 | Casp3 select 89.6 | Luc interf 85.5
Cc1cc(C(=O)Nn2cnnc2)ccc1[N+](=O)[O-]	SENP6 block 81, SENP7 block 78, SENP8 block-2 72 | SENP8 confirm 69 | SENP6 confirm 65 | SENP7 confirm 92 | Casp3 select 93 | Luc interf 76
CCCc1[nH]n(-c2nc3ccccc3s2)c(=O)c1C=NCC(C)C	none
CC(C)CCOCC(=O)Nc1cccc(C(=O)O)c1	SENP6 block 58 | SENP8 confirm inactive | SENP6 confirm inactive | SENP7 confirm 73 | Casp3 select inactive | Luc interf 62
Cc1ccc(S(=O)(=O)NN=CC=CC=NNS(=O)(=O)c2ccc(C)cc2)cc1	none (no result: SENP6 block, SENP7 block, SENP8 block-2)
O=C(OCc1ccccc1Cl)c1cccnc1Cl	SENP6 block 63.0 | SENP8 confirm inactive | SENP6 confirm inactive | SENP7 confirm 71.6 | Casp3 select inactive | Luc interf inactive
Nc1ccc2oc(-c3ccccn3)nc2c1	none
Cc1ccc(NCc2nc3ccccc3n2C)cc1	none
CC1CC(C)CN(CCCNC(=O)C2CCN(S(=O)(=O)N3CCCCC3)CC2)C1 (centres undefined)	SENP7 block 101 | SENP8 confirm inactive | SENP6 confirm inactive | SENP7 confirm inactive | Casp3 select inactive | Luc interf inactive
COc1ccc(CNC(=O)c2c(C)oc3c2C(=O)c2ccccc2C3=O)cc1	SENP8 block-1 64, SENP6 block 66 | SENP8 confirm inactive | SENP6 confirm 61 | SENP7 confirm inactive | Casp3 select 70 | Luc interf inactive
CC(OC(=O)c1ccc([N+](=O)[O-])s1)C(=O)NC1CCCCC1C (centres undefined)	SENP8 block-2 55 | SENP8 confirm inactive | SENP6 confirm inactive | SENP7 confirm inactive | Casp3 select inactive | Luc interf inactive
COc1ccc(-c2csc(NC(=O)c3ccccc3OC)c2C(=O)O)cc1OC	none
O=C(Nc1cccc(Br)c1)c1cccc(OC(=S)N2CCOCC2)c1	SENP6 block 56.8, SENP7 block 54.7 | SENP8 confirm inactive | SENP6 confirm inactive | SENP7 confirm 74.2 | Casp3 select inactive | Luc interf 51.1
NNc1nc2ccc(F)cc2s1	none
COc1ccc(Nc2nc3ccccc3n2C)cc1	SENP6 block 56 | SENP8 confirm inactive | SENP6 confirm inactive | SENP7 confirm 69 | Casp3 select 72 | Luc interf inactive
Cc1c(C(=O)NC2=NCCS2)oc2ccccc12	SENP6 block 86, SENP7 block 86, SENP8 block-2 70 | SENP8 confirm 81 | SENP6 confirm 83 | SENP7 confirm 98 | Casp3 select 93 | Luc interf 87

Bioassay records (PubChem)
